Test results published in ChEMBL document CHEMBL1255376, “Comparative surveillance study of telavancin activity against recently collected gram-positive clinical isolates from across the United States” (2008).

How the values were obtained:
Type in all cases: functional
Enterococcus faecalis [1] = test: Antibacterial activity against vancomycin-susceptible Enterococcus faecalis clinical isolate by broth microdilution method
Procedure, shortened: (§1)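 MICs by CLSI broth microdilution in frozen trays pre-loaded with serial dilutions of each agent. Quality-control strains run in parallel: E. faecalis ATCC 29212 and ATCC 51299, S. aureus ATCC 29213, S. pneumoniae ATCC 49619. Comparator susceptibility categories follow CLSI breakpoints. Methicillin resistance in staphylococci assigned from the oxacillin MIC.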

Enterococcus faecalis [2] = test: Antibacterial activity against vancomycin- and teichoplanin-nonsusceptible Enterococcus faecalis clinical isolate by broth microdilution method; procedure, shortened: as §1
Enterococcus faecium [3] = test: Antibacterial activity against vancomycin-susceptible Enterococcus faecium clinical isolate by broth microdilution method
Procedure, shortened: (§2)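 MIC by CLSI broth microdilution in frozen microtiter trays holding serial dilutions of each agent, prepared from standard laboratory powders. E. faecalis ATCC 29212 and ATCC 51299, S. aureus ATCC 29213 and S. pneumoniae ATCC 49619 run in parallel as quality-control strains. Comparator susceptibility interpreted with CLSI breakpoints.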

Enterococcus faecium [4] = test: Antibacterial activity against vancomycin- and teichoplanin-nonsusceptible Enterococcus faecium clinical isolate by broth microdilution method; procedure, shortened: as §1
Enterococcus faecalis [5] = test: Antibacterial activity against vancomycin-resistant and teichoplanin-susceptible Enterococcus faecalis clinical isolate by broth microdilution method; procedure, shortened: as §1
Enterococcus faecium [6] = test: Antibacterial activity against vancomycin-resistant and teichoplanin-susceptible Enterococcus faecium clinical isolate by broth microdilution method; procedure, shortened: as §1
Streptococcus pneumoniae [7] = test: Antibacterial activity against penicillin intermediate Streptococcus pneumoniae clinical isolate by broth microdilution method; procedure, shortened: as §1
[8] = Antibacterial activity against Streptococcus sp. Group C clinical isolate by broth microdilution method; procedure, shortened: as §2
Streptococcus agalactiae = test: Antibacterial activity against Streptococcus agalactiae clinical isolate by broth microdilution method; procedure, shortened: as §2
Streptococcus equinus = test: Antibacterial activity against Streptococcus bovis clinical isolate by broth microdilution method; procedure, shortened: as §2
Streptococcus mitis = test: Antibacterial activity against Streptococcus mitis clinical isolate by broth microdilution method; procedure, shortened: as §2
Streptococcus sp. [9] = test: Antibacterial activity against Streptococcus sp. clinical isolate by broth microdilution method
Procedure, shortened: (§3)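 MIC by CLSI broth microdilution in frozen microtiter trays holding serial dilutions of each agent, prepared from standard laboratory powders. Comparator susceptibility interpreted with CLSI breakpoints.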

Streptococcus oralis = test: Antibacterial activity against Streptococcus oralis clinical isolate by broth microdilution method; procedure, shortened: as §2
Streptococcus pneumoniae [10] = test: Antibacterial activity against penicillin resistant Streptococcus pneumoniae clinical isolate by broth microdilution method; procedure, shortened: as §1
Streptococcus sp. [11] = test: Antibacterial activity against Streptococcus sp. Group F clinical isolate by broth microdilution method; procedure, shortened: as §3
[12] = test system: Streptococcus constellatus; test: Antibacterial activity against Streptococcus constellatus clinical isolate by broth microdilution method; procedure, shortened: as §2
Streptococcus sanguinis = test: Antibacterial activity against Streptococcus sanguinis clinical isolate by broth microdilution method; procedure, shortened: as §2
Streptococcus pneumoniae [13] = test: Antibacterial activity against penicillin susceptible Streptococcus pneumoniae clinical isolate by broth microdilution method; procedure, shortened: as §1
[14] = Antibacterial activity against Streptococcus sp. Group G clinical isolate by broth microdilution method; procedure, shortened: as §2
[15] = test system: Streptococcus intermedius; test: Antibacterial activity against Streptococcus intermedius clinical isolate by broth microdilution method; procedure, shortened: as §2
Streptococcus pyogenes = test: Antibacterial activity against Streptococcus pyogenes clinical isolate by broth microdilution method; procedure, shortened: as §2
Staphylococcus hominis [16] = test: Antibacterial activity against methicillin-resistant coagulase-negative Staphylococcus hominis clinical isolate by broth microdilution method; procedure, shortened: as §1
Staphylococcus xylosus [17] = test: Antibacterial activity against methicillin-resistant coagulase-negative Staphylococcus xylosus clinical isolate by broth microdilution method; procedure, shortened: as §1
[18] = test system: Staphylococcus haemolyticus; test: Antibacterial activity against methicillin-susceptible coagulase-negative Staphylococcus haemolyticus clinical isolate by broth microdilution method; procedure, shortened: as §1
Staphylococcus [19] = test: Antibacterial activity against methicillin-susceptible coagulase-negative unspeciated Staphylococcus clinical isolate by broth microdilution method; procedure, shortened: as §1
Staphylococcus warneri [20] = test: Antibacterial activity against methicillin-susceptible coagulase-negative Staphylococcus warneri clinical isolate by broth microdilution method; procedure, shortened: as §1
Staphylococcus hominis [21] = test: Antibacterial activity against methicillin-susceptible coagulase-negative Staphylococcus hominis clinical isolate by broth microdilution method; procedure, shortened: as §1
[22] = test system: Staphylococcus saprophyticus; test: Antibacterial activity against methicillin-susceptible coagulase-negative Staphylococcus saprophyticus clinical isolate by broth microdilution method; procedure, shortened: as §1
Staphylococcus [23] = test: Antibacterial activity against methicillin-resistant coagulase-negative unspeciated Staphylococcus clinical isolate by broth microdilution method; procedure, shortened: as §1
Mammaliicoccus sciuri [24] = test: Antibacterial activity against methicillin-resistant coagulase-negative Staphylococcus sciuri clinical isolate by broth microdilution method; procedure, shortened: as §1
Staphylococcus cohnii [25] = test: Antibacterial activity against methicillin-resistant coagulase-negative Staphylococcus cohnii clinical isolate by broth microdilution method; procedure, shortened: as §1
Staphylococcus xylosus [26] = test: Antibacterial activity against methicillin-susceptible coagulase-negative Staphylococcus xylosus clinical isolate by broth microdilution method; procedure, shortened: as §1
Staphylococcus cohnii [27] = test: Antibacterial activity against methicillin-susceptible coagulase-negative Staphylococcus cohnii clinical isolate by broth microdilution method; procedure, shortened: as §1
[28] = test system: Staphylococcus epidermidis; test: Antibacterial activity against methicillin-susceptible coagulase-negative Staphylococcus epidermidis clinical isolate by broth microdilution method; procedure, shortened: as §1
Staphylococcus simulans [29] = test: Antibacterial activity against methicillin-resistant coagulase-negative Staphylococcus simulans clinical isolate by broth microdilution method; procedure, shortened: as §1
Staphylococcus warneri [30] = test: Antibacterial activity against methicillin-resistant coagulase-negative Staphylococcus warneri clinical isolate by broth microdilution method; procedure, shortened: as §1
[31] = test system: Staphylococcus epidermidis; test: Antibacterial activity against methicillin-resistant coagulase-negative Staphylococcus epidermidis clinical isolate by broth microdilution method; procedure, shortened: as §1
Staphylococcus capitis [32] = test: Antibacterial activity against methicillin-resistant coagulase-negative Staphylococcus capitis clinical isolate by broth microdilution method; procedure, shortened: as §1
Staphylococcus aureus [33] = test: Antibacterial activity against methicillin-susceptible Staphylococcus aureus clinical isolate by broth microdilution method; procedure, shortened: as §1
[34] = test system: Staphylococcus saprophyticus; test: Antibacterial activity against methicillin-resistant coagulase-negative Staphylococcus saprophyticus clinical isolate by broth microdilution method; procedure, shortened: as §1
Mammaliicoccus sciuri [35] = test: Antibacterial activity against methicillin-susceptible coagulase-negative Staphylococcus sciuri clinical isolate by broth microdilution method; procedure, shortened: as §1
Staphylococcus simulans [36] = test: Antibacterial activity against methicillin-susceptible coagulase-negative Staphylococcus simulans clinical isolate by broth microdilution method; procedure, shortened: as §1
Staphylococcus aureus [37] = test: Antibacterial activity against methicillin-resistant Staphylococcus aureus clinical isolate by broth microdilution method; procedure, shortened: as §1
[38] = test system: Staphylococcus haemolyticus; test: Antibacterial activity against methicillin-resistant coagulase-negative Staphylococcus haemolyticus clinical isolate by broth microdilution method; procedure, shortened: as §1
Staphylococcus capitis [39] = test: Antibacterial activity against methicillin-susceptible coagulase-negative Staphylococcus capitis clinical isolate by broth microdilution method; procedure, shortened: as §1

CC1(C)S[C@@H]2[C@H](NC(=O)[C@H](N)c3ccccc3)C(=O)N2[C@H]1C(=O)O [AMPICILLIN]
128 µg/mL: MIC50 (Enterococcus faecium [3]) | MIC50 (Enterococcus faecium [4]) | MIC50 (Enterococcus faecium [6])
> 128 µg/mL: MIC90 (Enterococcus faecium [3]) | MIC90 (Enterococcus faecium [4])
2 µg/mL: MIC90 (Enterococcus faecalis [2])
0.5 µg/mL: MIC (Enterococcus faecalis [5])
1 µg/mL: MIC50 (Enterococcus faecalis [1]) | MIC90 (Enterococcus faecalis [1]) | MIC50 (Enterococcus faecalis [2])

C[C@H]1COc2c(N3CCN(C)CC3)c(F)cc3c(=O)c(C(=O)O)cn1c23.C[C@H]1COc2c(N3CCN(C)CC3)c(F)cc3c(=O)c(C(=O)O)cn1c23.O [LEVOFLOXACIN]
0.5 µg/mL: MIC50 (Streptococcus pneumoniae [7]) | MIC50 [8] | MIC90 [8] | MIC50 (Streptococcus agalactiae) | MIC50 (Streptococcus equinus) | MIC50 (Streptococcus mitis) | MIC50 (Streptococcus sp. [9]) | MIC50 (Streptococcus oralis) | MIC50 (Streptococcus pneumoniae [10]) | MIC50 (Streptococcus sp. [11]) | MIC90 (Streptococcus sp. [11]) | MIC50 [12] | MIC50 (Streptococcus sanguinis) | MIC50 [14] | MIC90 [14] | MIC50 [15] | MIC50 (Streptococcus pyogenes)
1 µg/mL: MIC90 (Streptococcus pneumoniae [7]) | MIC90 (Streptococcus agalactiae) | MIC90 (Streptococcus equinus) | MIC90 (Streptococcus mitis) | MIC90 (Streptococcus sp. [9]) | MIC90 (Streptococcus oralis) | MIC90 (Streptococcus pneumoniae [10]) | MIC90 [12] | MIC90 (Streptococcus sanguinis) | MIC50 (Streptococcus pneumoniae [13]) | MIC90 (Streptococcus pneumoniae [13]) | MIC90 [15] | MIC90 (Streptococcus pyogenes)

CC(=O)NC[C@H]1CN(c2ccc(N3CCOCC3)c(F)c2)C(=O)O1 [LINEZOLID]
≤ 0.12 µg/mL: MIC (Streptococcus sp. [9])
1 µg/mL: MIC50 (Streptococcus pneumoniae [7]) | MIC90 (Streptococcus pneumoniae [7]) | MIC50 (Staphylococcus hominis [16]) | MIC90 (Staphylococcus hominis [16]) | MIC50 (Staphylococcus xylosus [17]) | MIC90 (Staphylococcus xylosus [17]) | MIC50 [18] | MIC90 [18] | MIC50 (Staphylococcus [19]) | MIC90 (Staphylococcus [19]) | MIC50 (Enterococcus faecalis [1]) | MIC50 (Staphylococcus warneri [20]) | MIC90 (Staphylococcus warneri [20]) | MIC50 (Staphylococcus hominis [21]) | MIC90 (Staphylococcus hominis [21]) | MIC50 [22] | MIC90 [22] | MIC50 (Enterococcus faecalis [2]) | MIC50 (Staphylococcus [23]) | MIC90 (Staphylococcus [23]) | MIC50 (Streptococcus agalactiae) | MIC90 (Streptococcus agalactiae) | MIC50 (Streptococcus equinus) | MIC90 (Streptococcus equinus) | MIC50 (Streptococcus mitis) | MIC90 (Streptococcus mitis) | MIC50 (Mammaliicoccus sciuri [24]) | MIC90 (Mammaliicoccus sciuri [24]) | MIC50 (Streptococcus oralis) | MIC90 (Streptococcus oralis) | MIC50 (Staphylococcus cohnii [25]) | MIC90 (Staphylococcus cohnii [25]) | MIC50 (Streptococcus pneumoniae [10]) | MIC90 (Streptococcus pneumoniae [10]) | MIC50 (Staphylococcus xylosus [26]) | MIC90 (Staphylococcus xylosus [26]) | MIC50 (Staphylococcus cohnii [27]) | MIC90 (Staphylococcus cohnii [27]) | MIC50 [28] | MIC90 [28] | MIC50 (Staphylococcus simulans [29]) | MIC90 (Staphylococcus simulans [29]) | MIC50 [12] | MIC90 [12] | MIC50 (Staphylococcus warneri [30]) | MIC90 (Staphylococcus warneri [30]) | MIC50 (Streptococcus sanguinis) | MIC90 (Streptococcus sanguinis) | MIC50 [31] | MIC90 [31] | MIC50 (Staphylococcus capitis [32]) | MIC90 (Staphylococcus capitis [32]) | MIC50 (Streptococcus pneumoniae [13]) | MIC90 (Streptococcus pneumoniae [13]) | MIC50 [34] | MIC90 [34] | MIC50 (Mammaliicoccus sciuri [35]) | MIC90 (Mammaliicoccus sciuri [35]) | MIC50 (Staphylococcus simulans [36]) | MIC90 (Staphylococcus simulans [36]) | MIC50 [38] | MIC90 [38] | MIC50 [15] | MIC90 [15] | MIC50 (Staphylococcus capitis [39]) | MIC90 (Staphylococcus capitis [39])
2 µg/mL: MIC90 (Enterococcus faecalis [1]) | MIC90 (Enterococcus faecalis [2]) | MIC50 (Enterococcus faecium [3]) | MIC90 (Enterococcus faecium [3]) | MIC50 (Enterococcus faecium [4]) | MIC90 (Enterococcus faecium [4]) | MIC50 (Staphylococcus aureus [33]) | MIC90 (Staphylococcus aureus [33]) | MIC50 (Staphylococcus aureus [37]) | MIC90 (Staphylococcus aureus [37]) | MIC50 (Enterococcus faecium [6]) | MIC90 (Enterococcus faecium [6])

CC1(C)S[C@@H]2[C@H](NC(=O)Cc3ccccc3)C(=O)N2[C@H]1C(=O)O [PENICILLIN G]
1 µg/mL: MIC90 (Streptococcus equinus) | MIC90 (Streptococcus mitis) | MIC90 (Streptococcus sp. [9]) | MIC90 (Streptococcus oralis) | MIC90 [12] | MIC90 (Streptococcus sanguinis) | MIC90 [15]
≤ 0.06 µg/mL: MIC [8] | MIC50 [8] | MIC90 [8] | MIC (Streptococcus agalactiae) | MIC50 (Streptococcus agalactiae) | MIC90 (Streptococcus agalactiae) | MIC (Streptococcus equinus) | MIC50 (Streptococcus equinus) | MIC (Streptococcus mitis) | MIC50 (Streptococcus mitis) | MIC (Streptococcus sp. [9]) | MIC50 (Streptococcus sp. [9]) | MIC (Streptococcus oralis) | MIC50 (Streptococcus oralis) | MIC (Streptococcus sp. [11]) | MIC50 (Streptococcus sp. [11]) | MIC90 (Streptococcus sp. [11]) | MIC [12] | MIC50 [12] | MIC (Streptococcus sanguinis) | MIC50 (Streptococcus sanguinis) | MIC (Streptococcus pneumoniae [13]) | MIC50 (Streptococcus pneumoniae [13]) | MIC90 (Streptococcus pneumoniae [13]) | MIC [14] | MIC50 [14] | MIC90 [14] | MIC [15] | MIC50 [15] | MIC (Streptococcus pyogenes) | MIC50 (Streptococcus pyogenes) | MIC90 (Streptococcus pyogenes)

GENTAMICIN
2 µg/mL: MIC90 (Staphylococcus aureus [37])
0.5 µg/mL: MIC90 (Staphylococcus aureus [33]) | MIC50 (Staphylococcus aureus [37])
0.25 µg/mL: MIC50 (Staphylococcus aureus [33])
